Measurements as given in article PMC5417661 (Drug Design, Development and Therapy, 2017).

How the values were obtained:
[1] = test system: A2780/Adr (drug resistant); assay: Fluorometric microculture cytotoxicity assay; type: cell-based, human; conditions: for IC50 ratio (resistant vs sensitive cells): A2780/Adr vs A2780; for IC50: 72 h, A2780/Adr (drug resistant) ovarian carcinoma
Summary of the method: (§1)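 FMCA with cells seeded into plates pre-loaded with compound and stored at −20°C or −80°C. Seeding was 1,000–2,500 (384-well) or 5,000–10,000 (96-well) cells/well. Culture media: RPMI 1640 for CCRF-CEM, A2780, A2780/Adr, BXPC-3, U-937 and RPMI 8226; McCoy's for HT29 and HCT116. After 72 h, plates were washed and given fluorescein diacetate buffer for 45 min, then fluorescence was read. Survival index = (treated − blank)/(control − blank); IC50 taken from curves.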

[2] = test system: developing blood vessels of chick embryo; assay: Ex ovo chicken embryo chorioallantoic membrane; type: in vivo; conditions: for effect on blood vessel growth and integrity: 10 nM, vs DMSO vehicle; for growth of the blood vessels (change in relative surface area) / vascular integrity (discontinuity of the vessels): 50 nM, 24 and 48 h posttreatment, vs controls
Summary of the method: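 Fertilized eggs incubated at 37.5°C and 60% humidity, then opened into 10 cm dishes on day 4. Two days later a 5 mm filter paper carrying test compound (10, 50, 200 nM), reference vascular disrupting agent or DMSO was laid on the CAM between two main vessels. Eggs were incubated 2 more days and photographed at 0, 24 and 48 h. Read-outs: relative surface area of vessels touching the paper, and disruption index (intact segments >10 mm).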

[3] = test system: HCT116, HCT8 and MCF10A cells; type: cell-based, human
Summary of the method: (§2)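 HCT116, HCT8 and MCF10A cells were given 50 nM test compound or a reference tubulin agent and imaged on an IncuCyte immediately and for 3 days, at 1 h intervals, in three replicates. Growth curves used mean confluence from six images per time point. Mitotic duration and mitotic fate were scored from time-lapse films: 10 cells per well, 30 cells per condition.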

[4] = Plasma levels in the maximal tolerated dose study; type: in vivo, NMRI nu/nu female mice
Summary of the method: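 In the maximal tolerated dose study, female NMRI nu/nu mice received test compound PO at 10, 20 or 40 mg/kg. Plasma concentrations were measured 1 and 4 h after dosing.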

OvCar-8 cells = assay: Time-lapse mitotic index and cell death index in OC cell lines; type: cell-based, human; conditions: OvCar-8, 12.5 nM
Summary of the method: (§3)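 Ovarian OvCar-8, OvCar-4 and CaOv-3 cells were time-lapse filmed for 3 days, starting immediately after adding 12.5 nM test compound, 12.5 nM paclitaxel or vehicle alone. Mitotic index and cell death index were scored from the films at 12, 24, 48 and 72 h.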

[5] = test system: panel of eight cancer cell lines; assay: FMCA, range over the panel of cancer cell lines; type: cell-based, human; conditions: read-out: IC50, range over cell lines
Summary of the method: as §1

Caco-2 cell monolayers = assay: Caco-2 permeability assay; type: in vitro ADME, human
Summary of the method: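 Caco-2 monolayers grown to confluence on collagen-coated polycarbonate transwell membranes. Buffer was HBSS with 10 mM HEPES and 15 mM glucose, pH 7.4; the receiver side also held 1% BSA. 5 μM test compound was dosed apically (A-to-B) or basolaterally (B-to-A) at 37°C, 5% CO2. Donor and receiver were sampled at 120 min, in duplicate. Co-applied Lucifer yellow checked integrity. High permeability: Papp A-to-B ≥1.0×10−6 cm/s.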

OvCar-4 cells = assay: Time-lapse mitotic index and cell death index in OC cell lines; type: cell-based, human
CaOv-3 cells = assay: Time-lapse mitotic index and cell death index in OC cell lines; type: cell-based, human; conditions: CaOv-3, 12.5 nM
Summary of the method: as §3

HCT8 cells = assay: Live cell microscopy; type: cell-based, human; conditions: HCT8, 50 nM, 30 cells
Summary of the method: as §2

MCF10A cells = assay: Live cell microscopy; type: cell-based, human; conditions: 50 nM, 30 cells
Summary of the method: as §2

[6] = test system: cocultures of endothelial colony forming cells (ECFCs) and adipocyte derived stem cells (ADSCs); assay: Vascular tube formation assay, disruption of established cords; type: cell-based, human
Summary of the method: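 Cocultures of GFP-labelled endothelial colony forming cells and adipocyte-derived stem cells were stimulated with VEGF (20 ng/mL) to form cords. Compounds were added to the established cords at 96 h. Images were taken every 6 h and scored for relative cord length and branch points. pIC50 came from a four-parameter logistic fit of area-under-curve data between 96 and 186 h.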

bovine tubulin protein = assay: In vitro tubulin polymerization assay; type: biochemical; conditions: cell-free, 60 min
Summary of the method: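 Commercial kit using bovine tubulin, cell-free. The test compound was tested at 1.0–10 µM. Vincristine and paclitaxel at 3.0 µM served as inhibition and stabilization controls. Compounds were dissolved in DMSO and diluted in sterile water to at most 0.1% DMSO, which was the solvent control. Polymerization was followed by a fluorescent reporter incorporated into microtubules and read continuously at 360/450 nm for 60 min.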

HCT116 cells = assay: Live cell microscopy; type: cell-based, human; conditions: HCT116, 50 nM, 30 cells
Summary of the method: as §2

A2780 xenograft = assay: Human OC cell xenograft study; type: in vivo, NMRI nu/nu female nude mice
[7] = test system: cocultures of endothelial colony forming cells (ECFCs) and adipocyte derived stem cells (ADSCs); assay: Vascular tube formation assay, neoangiogenic; type: cell-based, human; conditions: 4.6 nM–10 µM, VEGF 20 ng/mL coapplied on day 0
Summary of the method: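 Cocultures of GFP-labelled endothelial colony forming cells and adipocyte-derived stem cells (StemKit). Compounds were co-applied with VEGF (20 ng/mL) on day 0 to follow cord formation. Fluorescent and phase-contrast images (10×) were taken every 6 h for up to 8 days. Cord length (mm/mm2) and branch points were analysed from 3–6 separate samples per condition.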

CCC[C@H](Nc1nc(-c2ccc(NC(=O)NCC)c(OC)c2)ncc1C)c1cccnc1 [CYT997, lexibulin]
IC50 ratio (resistant vs sensitive cells) [1]: 3.35 | IC50 ([1]; Homo sapiens, A2780 ADR): 183 nM

COc1ccc(/C=C\c2cc(OC)c(OC)c(OC)c2)cc1O [Combretastatin A4, reference compound]
effect on blood vessel growth and integrity [2]: ineffective | growth of the blood vessels (change in relative surface area) [2]: significantly suppressed | vascular integrity (discontinuity of the vessels) [2]: significantly suppressed

COc1ccc2[nH]cc(CCNc3nccc(Nc4cccc5c4ccn5C)n3)c2c1 [NOV202]
cell population growth (cell confluency) ([3]; 50 nM, filmed for 3 days): strong growth suppression | effect on interphase and mitotic microtubule networks ([3]; 15–50 nM, data not shown): markedly disrupted or completely wiped out | plasma concentration ([4]; PO 10 mg/kg, 1 h post-dosing): 21 nM | plasma concentration ([4]; PO 10 mg/kg, 4 h post-dosing): 17 nM | plasma concentration ([4]; PO 20 mg/kg, 1 h post-dosing): 54 nM | plasma concentration ([4]; PO 20 mg/kg, 4 h post-dosing): 29 nM | plasma concentration ([4]; PO 40 mg/kg, 1 h post-dosing): 309 nM | plasma concentration ([4]; PO 40 mg/kg, 4 h post-dosing): 76 nM | mitotic index (MI) (OvCar-8 cells; 12 h): 27.0%±4.0% | cell death index (CDI) (OvCar-8 cells; 24 h): 29.0%±9.0% | cell death index (CDI) (OvCar-8 cells; 48 h): 31.0%±10.5% | cell death index (CDI) (OvCar-8 cells; 72 h): 30.0%±2.3% | IC50 [5]: 2.3 to 12 nM | Efflux ratio (Caco-2 cell monolayers; bi-directional Caco-2): 1.0 | Efflux substrate (Caco-2 cell monolayers; significant efflux: efflux ratio >3.0 and Papp B-to-A ≥1.0×10^−6 cm/s): no significant efflux | mitotic index (MI) (OvCar-4 cells; OvCar-4, 12.5 nM, 12 h): 24.0%±9.5% | cell death index (CDI) (OvCar-4 cells; OvCar-4, 12.5 nM, 24 h): 13.7%±1.5% | cell death index (CDI) (OvCar-4 cells; OvCar-4, 12.5 nM, 48 h): 16.3%±2.1% | cell death index (CDI) (OvCar-4 cells; OvCar-4, 12.5 nM, 72 h): 12.0%±1.0% | cell death index (CDI) (OvCar-4 cells; OvCar-4, 50 nM, 24 h): 28.7%±6.8% | cell death index (CDI) (OvCar-4 cells; OvCar-4, 50 nM, 48 h): 48.3%±10.7% | cell death index (CDI) (OvCar-4 cells; OvCar-4, 50 nM, 72 h): 59.3%±13.2% | mitotic index (MI) (CaOv-3 cells; 12 h): 12.7%±2.5% | cell death index (CDI) (CaOv-3 cells; 24 h): 46.0%±1.7% | cell death index (CDI) (CaOv-3 cells; 48 h): 68.7%±4.2% | cell death index (CDI) (CaOv-3 cells; 72 h): 77.0%±4.6% | average duration of mitosis (HCT8 cells): 11.8 ± 3.1 h | average duration of mitosis (MCF10A cells): 16.4 ± 5.2 h | pIC50, disruption of VEGF stimulated established cords ([6]; four-parameter logistic fit of AUC between 96 and 186 h, VEGF 20 ng/mL): 8.3 | effect on tubulin polymerization (bovine tubulin protein; 1.0 µM): slowed down the rate of the polymerization, but could not suppress it | effect on tubulin polymerization (bovine tubulin protein; 3.0 µM): suppress tubulin heterodimer polymerization | effect on tubulin polymerization (bovine tubulin protein; 10 µM): block the polymerization almost completely | average duration of mitosis (HCT116 cells): 26.2 ± 7.1 h | effect on blood vessel growth and integrity [2]: ineffective | growth of the blood vessels (change in relative surface area) [2]: significantly suppressed | vascular integrity (discontinuity of the vessels) [2]: significantly suppressed | effect on tumor volume (A2780 xenograft; PO 40 mg/kg, 5 days on/2 days off, comparable to paclitaxel 24 mg/kg IV): clear antitumor effect | tolerability by body weight measurements (A2780 xenograft; PO 10, 20, 40 mg/kg during the treatment): well tolerated | VEGF-induced cord (tube) formation [7]: completely inhibit tube formation | IC50 [1]: 2.3 nM | IC50 ratio (resistant vs sensitive cells) [1]: 0.96

CC(=O)O[C@H]1C(=O)[C@@]2(C)[C@H]([C@H](OC(=O)c3ccccc3)[C@]3(O)C[C@H](OC(=O)[C@H](O)[C@@H](NC(=O)c4ccccc4)c4ccccc4)C(C)=C1C3(C)C)[C@]1(OC(C)=O)CO[C@@H]1C[C@@H]2O [PTX, paclitaxel]
effect on tubulin polymerization (bovine tubulin protein; 3.0 µM): effective stabilizer of tubulin polymerization | IC50 ratio (resistant vs sensitive cells) [1]: 3,115 | IC50 ([1]; Homo sapiens, A2780 ADR): 810 nM

CC[C@]1(O)C[C@H]2CN(CCc3c([nH]c4ccccc34)[C@@](C(=O)OC)(c3cc4c(cc3OC)N(C=O)[C@H]3[C@@](O)(C(=O)OC)[C@H](OC(C)=O)[C@]5(CC)C=CCN6CC[C@]43[C@@H]65)C2)C1 [VinC, vincristine]
effect on tubulin polymerization (bovine tubulin protein; 3.0 µM): suppress tubulin heterodimer polymerization | IC50 ratio (resistant vs sensitive cells) [1]: 955 | IC50 ([1]; Homo sapiens, A2780 ADR): 210 nM

Cc1ccc(C(=O)Nc2ccc(S(=O)(=O)O)c3cc(S(=O)(=O)O)cc(S(=O)(=O)O)c23)cc1NC(=O)c1cccc(NC(=O)Nc2cccc(C(=O)Nc3cc(C(=O)Nc4ccc(S(=O)(=O)O)c5cc(S(=O)(=O)O)cc(S(=O)(=O)O)c45)ccc3C)c2)c1 [suramin, reference compound]
effect on established cords ([6]; 100 µM, added at t=96 h): complete regression of established cords
